Test results reported in ChEMBL document CHEMBL1671683, “Activity of linezolid in an in vitro pharmacokinetic-pharmacodynamic model using different dosages and Staphylococcus aureus and Enterococcus faecalis strains with and without a hypermutator phenotype” (Antimicrob Agents Chemother, 2010).

Legend:
[1] = system: Enterococcus faecalis; test: Bactericidal activity against 24 hrs peripheral compartment culture samples of Enterococcus faecalis ATCC 29212 in two-compartment pharmacokinetic/pharmacodynamic model assessed as effect on bacterial count at 600 mg, bid administered as 0.5 hr infusion; format: functional
How it was run: (§1)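 An 18-h culture concentrated 50-fold was injected into the peripheral compartment 3 h pre-sampling (~10^8 CFU/ml E. faecalis, 10^9 S. aureus). Counts came from dilution plating (detection limit 2–3 log10 CFU/ml), expressed as Δlog CFU/ml from treatment start. Run in duplicate.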

[2] = Tmax in two-compartment pharmacokinetic/pharmacodynamic model at 600 mg, bid administered as 0.5 hr infusion over 24 hrs; format: ADME, organism-based; settings: iv
[3] = Mean residence time in two-compartment pharmacokinetic/pharmacodynamic model at 200 mg, bid administered as 0.5 hr infusion over 24 hrs; format: ADME, organism-based; settings: in vivo, iv
[4] = system: Staphylococcus aureus subsp. aureus RN4220; test: AUBC (0 to 24 hrs) in Staphylococcus aureus RN4220 in two-compartment pharmacokinetic/pharmacodynamic model at 600 mg, bid administered as 0.5 hr infusion for 2 days; format: functional
How it was run: (§2)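 Hollow-fibre two-compartment model in cation-adjusted, protein-free MH broth at 37°C. Human total-plasma linezolid profile simulated as 0.5-h infusion every 12 h for 48 h. Concentrated 18-h culture injected into the peripheral compartment 3 h before first sample, giving about 10^8 (E. faecalis) or 10^9 (S. aureus) CFU/ml. Viable counts by dilution plating over 0–24 h. Area indices calculated versus growth control curve. Duplicate runs.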

[5] = Volume of distribution at steady state in two-compartment pharmacokinetic/pharmacodynamic model at 200 mg, bid administered as 0.5 hr infusion over 24 hrs; format: ADME, organism-based; settings: iv, read-out: Vdss
[6] = system: Enterococcus faecalis; test: Bactericidal activity against 12 hrs peripheral compartment culture samples of Enterococcus faecalis Ef1497 MutM3 in two-compartment pharmacokinetic/pharmacodynamic model assessed as effect on bacterial count at 600 mg, bid administered as 0.5 hr infusion; format: functional
How it was run: (§3)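 Two-compartment hollow-fibre model in cation-adjusted, protein-free MH broth, 37°C. Linezolid given as simulated 0.5-h infusion twice daily. Inoculum grown 18 h, concentrated 50-fold and placed in the peripheral compartment 3 h before t0. Peripheral samples at set times counted by dilution plating. First 10-fold dilution not plated, limiting detection to 2–3 log10 CFU/ml. Δlog CFU/ml taken from t0 count. Duplicates.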

[7] = system: Enterococcus faecalis; test: Bactericidal activity against 24 hrs peripheral compartment culture samples of Enterococcus faecalis Ef1497 in two-compartment pharmacokinetic/pharmacodynamic model assessed as effect on bacterial count at 800 mg, bid administered as 0.5 hr infusion; format: functional; how it was run: as §1
[8] = Tmax in two-compartment pharmacokinetic/pharmacodynamic model at 600 mg, bid administered as 0.5 hrs infusion; format: ADME, organism-based; settings: iv
How it was run: (§4)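 Two-compartment in vitro hollow-fibre model in cation-adjusted, protein-free Mueller-Hinton broth at 37°C. Human total-plasma linezolid profile simulated as 0.5-h infusion every 12 h for 48 h, computer-controlled syringe pump into central compartment. […] Peripheral samples assayed by validated HPLC-UV (quantification limit 0.39 μg/ml). Tmax read directly from concentration-time profiles. Run in duplicate.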

[9] = system: Enterococcus faecalis; test: Bactericidal activity against 13 hrs peripheral compartment culture samples of Enterococcus faecalis Ef1497 in two-compartment pharmacokinetic/pharmacodynamic model assessed as effect on bacterial count at 600 mg, bid administered as 0.5 hr infusion; format: functional; how it was run: as §1
[10] = system: Enterococcus faecalis; test: Bactericidal activity against 48 hrs peripheral compartment culture samples of Enterococcus faecalis Ef1497 MutM3 in two-compartment pharmacokinetic/pharmacodynamic model assessed as effect on bacterial count at 600 mg, bid administered as 0.5 hr infusion; format: functional; how it was run: as §1
[11] = Elimination half-life in healthy human at 600 mg, iv, bid administered as 0.5 hr infusion; format: ADME, organism-based; settings: in vivo, read-out: beta t1/2 (converted)
[12] = Tmax in two-compartment pharmacokinetic/pharmacodynamic model at 200 mg, bid administered as 0.5 hrs infusion; format: ADME, organism-based; settings: iv; how it was run: as §4
[13] = system: Enterococcus faecalis; test: Bactericidal activity against 14 hrs peripheral compartment culture samples of Enterococcus faecalis Ef1497 MutM3 in two-compartment pharmacokinetic/pharmacodynamic model assessed as effect on bacterial count at 200 mg, bid administered as 0.5 hr infusion; format: functional; how it was run: as §1
[14] = system: Enterococcus faecalis; test: Bactericidal activity against 2 hrs peripheral compartment culture samples of Enterococcus faecalis Ef1497 MutM3 in two-compartment pharmacokinetic/pharmacodynamic model assessed as effect on bacterial count at 200 mg, bid administered as 0.5 hr infusion; format: functional; how it was run: as §1
[15] = system: Enterococcus faecalis; test: AUBC (0 to 24 hrs) in Enterococcus faecalis ATCC 29212 in two-compartment pharmacokinetic/pharmacodynamic model at 600 mg, bid administered as 0.5 hr infusion for 2 days; format: functional; how it was run: as §2
[16] = system: Staphylococcus aureus; test: Bactericidal activity against 0.5 hrs peripheral compartment culture samples of Staphylococcus aureus RN4220 MutS2 in two-compartment pharmacokinetic/pharmacodynamic model assessed as effect on bacterial count at 600 mg, bid administered as 0.5 hr infusion; format: functional; how it was run: as §3
[17] = system: Enterococcus faecalis; test: T>MIC in Enterococcus faecalis ATCC 29212 in two-compartment pharmacokinetic/pharmacodynamic model at 200 mg, bid administered as 0.5 hr infusion for 2 days; format: functional
[18] = system: Enterococcus faecalis; test: Bactericidal activity against 48 hrs peripheral compartment culture samples of Enterococcus faecalis ATCC 29212 in two-compartment pharmacokinetic/pharmacodynamic model assessed as effect on bacterial count at 600 mg, bid for every 12 hrs administered as 0.5 hrs infusion; format: functional; how it was run: as §1
[19] = Total clearance in two-compartment pharmacokinetic/pharmacodynamic model at 800 mg, bid administered as 0.5 hr infusion over 24 hrs; format: ADME, organism-based; settings: in vivo, iv
[20] = system: Enterococcus faecalis; test: Bactericidal activity against 0.5 hrs peripheral compartment culture samples of Enterococcus faecalis Ef1497 in two-compartment pharmacokinetic/pharmacodynamic model assessed as effect on bacterial count at 800 mg, bid administered as 0.5 hr infusion; format: functional; how it was run: as §3
[21] = system: Enterococcus faecalis; test: T>MIC in Enterococcus faecalis Ef1497 MutM3 in two-compartment pharmacokinetic/pharmacodynamic model at 200 mg, bid administered as 0.5 hr infusion for 2 days; format: functional
[22] = system: Enterococcus faecalis; test: T>MIC in Enterococcus faecalis Ef1497 in two-compartment pharmacokinetic/pharmacodynamic model at 800 mg, bid administered as 0.5 hr infusion for 2 days; format: functional
[23] = system: Enterococcus faecalis; test: ABBC (0 to 24 hrs) in Enterococcus faecalis Ef1497 in two-compartment pharmacokinetic/pharmacodynamic model at 800 mg, bid administered as 0.5 hr infusion for 2 days; format: functional; how it was run: as §2
[24] = system: Staphylococcus aureus; test: Bactericidal activity against 12 hrs peripheral compartment culture samples of Staphylococcus aureus RN4220 MutS2 in two-compartment pharmacokinetic/pharmacodynamic model assessed as effect on bacterial count at 600 mg, bid administered as 0.5 hr infusion; format: functional; how it was run: as §1
[25] = system: Enterococcus faecalis; test: Bactericidal activity against 14 hrs peripheral compartment culture samples of Enterococcus faecalis ATCC 29212 in two-compartment pharmacokinetic/pharmacodynamic model assessed as effect on bacterial count at 600 mg, bid administered as 0.5 hr infusion; format: functional; how it was run: as §1
[26] = system: Enterococcus faecalis; test: Bactericidal activity against 24 hrs peripheral compartment culture samples of Enterococcus faecalis Ef1497 in two-compartment pharmacokinetic/pharmacodynamic model assessed as effect on bacterial count at 600 mg, bid administered as 0.5 hr infusion; format: functional; how it was run: as §1
[27] = in vitro; settings: two-compartment pharmacokinetic/pharmacodynamic model, iv, 200 mg

Compound `CC(=O)NC[C@H]1CN(c2ccc(N3CCOCC3)c(F)c2)C(=O)O1` [LINEZOLID] has a log10CFU/ml [1] of 0.32, a Tmax [2] of 0.5 h and an MRT [3] of 7.95 h. The AUBC [4] was 229.4 log10CFU/ml.hr, the Vd [5] was 117 L and the log10CFU/ml [6] was 0.19. It also gave a log10CFU/ml [7] of -0.04, a Tmax [8] of 0.5 h and a log10CFU/ml [9] of 0.09. It also gave a log10CFU/ml [10] of 0.45, a half-life [11] of 5.1 h and a Tmax [12] of 0.5 h. It also gave a log10CFU/ml [13] of 0.41, a log10CFU/ml [14] of 0.06 and an AUBC [15] of 217.8 log10CFU/ml.hr. For the same compound, the log10CFU/ml [16] was -0.21, the “fT>MIC” value [17] was 8.08% and the log10CFU/ml [18] was 0.53. For the same compound, the clearance [19] was 228 mL/min, the log10CFU/ml [20] was 0.08 and the “fT>MIC” value [21] was 0%. The “fT>MIC” value [22] was 80.9%, the ABBC [23] was 3.6 log10CFU/ml.hr and the log10CFU/ml [24] was 0.21. The log10CFU/ml [25] was 0.18, the log10CFU/ml [26] was 0.35 and the half-life at 0.5 h [27] was 6.72 h.
